Each structure is given as a SMILES string. A value given as a limit tells only on which side of the number the result lay.

The values below come from ChEMBL document CHEMBL3763111, “Identification of a diverse indole-2-carboxamides as a potent antileishmanial chemotypes” (Eur J Med Chem, 2016).

Test system in the first series: not listed separately
Briefly: Cytotoxicity against African green monkey Vero cells after 72 hrs by MTT assay. It counts as cell-based. The following applies: chlorocebus sabaeus. A digest of the protocol:
(§1)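 Vero or J-774A.1 cells (1 x 10^5 cells/mL) exposed to 7 concentrations starting from 400 µM for 72 h. MTT (5 mg/mL stock) then added for 2 h at 37°C. Formazan dissolved in DMSO; absorbance read at 544 nm. CC50 estimated per Huber & Koella; mean ± SD of two independent assays in duplicate.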
A general note: Tetrazolium dyes change colour on reduction, which living cells bring about.
The term CC50 denotes the concentration that lowers cell viability or growth by half. Compound `CC(C)(C)NC(=O)C(c1ccc(Cl)cc1)N(CC(=O)NCc1ccc(Cl)cc1)C(=O)c1cc2ccccc2[nH]1` (centres undefined) came in with a CC50 at 72 h above 400 µM.
`COc1ccc(C(C(=O)NC(C)(C)C)N(CC(=O)NCc2ccncc2)C(=O)c2cc3ccccc3[nH]2)cc1` (centres undefined) returned a 50% cytotoxic concentration (CC50) at 72 h of 109 µM.
Still for that read-out and setting: for `COc1ccc(CNC(=O)CN(C(=O)c2cc3ccccc3[nH]2)C(C(=O)NC(C)(C)C)c2ccc(OC)cc2)cc1` (centres undefined) the value was above 400 µM.
As for `COc1cccc(CNC(=O)CN(C(=O)c2cc3ccccc3[nH]2)C(C(=O)NC(C)(C)C)c2ccc(Cl)cc2)c1` (centres undefined), the CC50 at 72 h was above 400 µM.
`COc1ccc(C(C(=O)NC(C)(C)C)N(CC(=O)NCc2ccc(Cl)cc2)C(=O)c2cc3ccccc3[nH]2)cc1` (centres undefined) came in with a half-maximal cytotoxic concentration (CC50) at 72 h of 400 µM.
For the compound `CC(C)(C)NC(=O)C(c1ccc(Cl)cc1)N(CC(=O)NCCO)C(=O)c1cc2ccccc2[nH]1` (centres undefined), the half-maximal cytotoxic concentration (CC50) at 72 h worked out at 226 µM.
Same read-out and setting: for `COc1ccc(CNC(=O)CN(C(=O)c2cc3ccccc3[nH]2)C(C(=O)NC(C)(C)C)c2ccc(Br)cc2)cc1` (centres undefined) the value was above 400 µM; for `CC(C)(C)NC(=O)C(c1ccc(Cl)cc1)N(CC(=O)NCc1ccc(Cl)c(Cl)c1)C(=O)c1cc2ccccc2[nH]1` (centres undefined), 52.2 µM; for `COc1ccc(CNC(=O)CN(C(=O)c2ccc[nH]2)C(C(=O)NC(C)(C)C)c2cc(OC)c(OC)c(OC)c2)cc1` (centres undefined), 73 µM.

Another series deals with Leishmania donovani. Briefly: Antileishmanial activity against Leishmania donovani MHOM/IN/80/Dd8 amastigotes infected in mouse J774A.1 cells incubated for 72 hrs by luminometric analysis. It counts as functional, organism-based. The following applies: MHOM/IN/80/Dd8, J774.A1, 72 h. The method in brief: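 Macrophages seeded at 4 x 10^4/mL in RPMI-1640 with 10% FCS for 24 h, then infected with stationary-phase promastigotes (4 x 10^5/mL) for 24 h. Free parasites washed off. Compounds added as 7-point two-fold dilutions from 40 µM; 72 h at 37°C. Read-out was Steady Glo luminescence. IC50 from four-parameter Hill fit; two independent assays in duplicate.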
The IC50 is the concentration that inhibits the measured activity by half. For `CC(C)(C)NC(=O)C(c1ccc(Cl)cc1)N(CC(=O)NCc1ccc(Cl)cc1)C(=O)c1cc2ccccc2[nH]1` (centres undefined), the concentration for half-maximal inhibition (IC50) was found to be 10.9 µM.
Same read-out and setting: for `COc1ccc(C(C(=O)NC(C)(C)C)N(CC(=O)NCc2ccncc2)C(=O)c2cc3ccccc3[nH]2)cc1` (centres undefined) the value was 1.4 µM; for `COc1ccc(CNC(=O)CN(C(=O)c2cc3ccccc3[nH]2)C(C(=O)NC(C)(C)C)c2ccc(OC)cc2)cc1` (centres undefined), 0.6 µM; for `COc1cccc(CNC(=O)CN(C(=O)c2cc3ccccc3[nH]2)C(C(=O)NC(C)(C)C)c2ccc(Cl)cc2)c1` (centres undefined), 1.9 µM.
The same measure, in the same setting: the value for `COc1ccc(C(C(=O)NC(C)(C)C)N(CC(=O)NCc2ccc(Cl)cc2)C(=O)c2cc3ccccc3[nH]2)cc1` (centres undefined) was 7.5 µM; that for `CC(C)(C)NC(=O)C(c1ccc(Cl)cc1)N(CC(=O)NCCO)C(=O)c1cc2ccccc2[nH]1` (centres undefined) was above 40 µM; that for `COc1ccc(CNC(=O)CN(C(=O)c2cc3ccccc3[nH]2)C(C(=O)NC(C)(C)C)c2ccc(Br)cc2)cc1` (centres undefined) was 1.5 µM.
Same read-out and setting: for `CC(C)(C)NC(=O)C(c1ccc(Cl)cc1)N(CC(=O)NCc1ccc(Cl)c(Cl)c1)C(=O)c1cc2ccccc2[nH]1` (centres undefined) the value was 7.5 µM; for `COc1ccc(CNC(=O)CN(C(=O)c2ccc[nH]2)C(C(=O)NC(C)(C)C)c2cc(OC)c(OC)c(OC)c2)cc1` (centres undefined), 14.5 µM.

Test system in another series: not listed separately
The experiment in a line: Selectivity index, ratio of CC50 for African green monkey Vero cells to IC50 for Leishmania donovani MHOM/IN/80/Dd8 amastigotes infected in mouse J774A.1 cells. Type of series: functional.
Conditions: not given
The method in brief: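 Ratio of Vero-cell MTT CC50 to IC50 against intracellular amastigotes, both measured in this work.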
Consider `CC(C)(C)NC(=O)C(c1ccc(Cl)cc1)N(CC(=O)NCc1ccc(Cl)cc1)C(=O)c1cc2ccccc2[nH]1` (centres undefined), for which the “Ratio CC50/IC50” value is listed as above 36.
Turning to `COc1ccc(C(C(=O)NC(C)(C)C)N(CC(=O)NCc2ccncc2)C(=O)c2cc3ccccc3[nH]2)cc1` (centres undefined), the “Ratio CC50/IC50” value came to 78.
In the case of `COc1ccc(CNC(=O)CN(C(=O)c2cc3ccccc3[nH]2)C(C(=O)NC(C)(C)C)c2ccc(OC)cc2)cc1` (centres undefined), the “Ratio CC50/IC50” value is listed as above 666.
On to `COc1cccc(CNC(=O)CN(C(=O)c2cc3ccccc3[nH]2)C(C(=O)NC(C)(C)C)c2ccc(Cl)cc2)c1` (centres undefined), for which the “Ratio CC50/IC50” value is above 210.
Consider `COc1ccc(C(C(=O)NC(C)(C)C)N(CC(=O)NCc2ccc(Cl)cc2)C(=O)c2cc3ccccc3[nH]2)cc1` (centres undefined), for which the “Ratio CC50/IC50” value came to 53.
On the same count and under the same terms, for `CC(C)(C)NC(=O)C(c1ccc(Cl)cc1)N(CC(=O)NCCO)C(=O)c1cc2ccccc2[nH]1` (centres undefined) the value was below 5; for `COc1ccc(CNC(=O)CN(C(=O)c2cc3ccccc3[nH]2)C(C(=O)NC(C)(C)C)c2ccc(Br)cc2)cc1` (centres undefined), above 266; for `CC(C)(C)NC(=O)C(c1ccc(Cl)cc1)N(CC(=O)NCc1ccc(Cl)c(Cl)c1)C(=O)c1cc2ccccc2[nH]1` (centres undefined), 7.
On the same count and under the same terms, for `COc1ccc(CNC(=O)CN(C(=O)c2ccc[nH]2)C(C(=O)NC(C)(C)C)c2cc(OC)c(OC)c(OC)c2)cc1` (centres undefined) the value was 5.

Test system in a further series: not listed separately
The experiment in a line: Cytotoxicity against mouse J774A.1 cells after 72 hrs by MTT assay. It counts as cell-based, J774.A1.
Conditions: not given
A digest of the protocol:
as §1
`CC(C)(C)NC(=O)C(c1ccc(Cl)cc1)N(CC(=O)NCc1ccc(Cl)cc1)C(=O)c1cc2ccccc2[nH]1` (centres undefined): it took 143 µM to reach half-maximal cytotoxicity (CC50 at 72 h).
Still for that read-out and setting: for `COc1ccc(C(C(=O)NC(C)(C)C)N(CC(=O)NCc2ccncc2)C(=O)c2cc3ccccc3[nH]2)cc1` (centres undefined) the value was 47.9 µM; for `COc1ccc(CNC(=O)CN(C(=O)c2cc3ccccc3[nH]2)C(C(=O)NC(C)(C)C)c2ccc(OC)cc2)cc1` (centres undefined), 145 µM; for `COc1cccc(CNC(=O)CN(C(=O)c2cc3ccccc3[nH]2)C(C(=O)NC(C)(C)C)c2ccc(Cl)cc2)c1` (centres undefined), 42.5 µM.
In turn, `COc1ccc(C(C(=O)NC(C)(C)C)N(CC(=O)NCc2ccc(Cl)cc2)C(=O)c2cc3ccccc3[nH]2)cc1` (centres undefined) displayed a CC50 at 72 h of 123 µM.
The same measure, in the same setting: the value for `CC(C)(C)NC(=O)C(c1ccc(Cl)cc1)N(CC(=O)NCCO)C(=O)c1cc2ccccc2[nH]1` (centres undefined) was 239 µM; that for `COc1ccc(CNC(=O)CN(C(=O)c2cc3ccccc3[nH]2)C(C(=O)NC(C)(C)C)c2ccc(Br)cc2)cc1` (centres undefined) was 135 µM.
Still for that read-out and setting: the value for `CC(C)(C)NC(=O)C(c1ccc(Cl)cc1)N(CC(=O)NCc1ccc(Cl)c(Cl)c1)C(=O)c1cc2ccccc2[nH]1` (centres undefined) was 19.2 µM; that for `COc1ccc(CNC(=O)CN(C(=O)c2ccc[nH]2)C(C(=O)NC(C)(C)C)c2cc(OC)c(OC)c(OC)c2)cc1` (centres undefined) was 62.4 µM.

The next series relates to Leishmania donovani. The experiment in a line: Potency index, ratio of IC50 for miltefosine to IC50 for test compound against Leishmania donovani MHOM/IN/80/Dd8 amastigotes infected in mouse J774A.1 cells. It counts as functional.
Conditions: not given
In the case of `COc1ccc(CNC(=O)CN(C(=O)c2cc3ccccc3[nH]2)C(C(=O)NC(C)(C)C)c2ccc(OC)cc2)cc1` (centres undefined), the “Ratio IC50” value is recorded as 14.

In the next series the test system is Leishmania donovani. Briefly: Antileishmanial activity against amastigote stage of Leishmania donovani MHOM/IN/80/Dd8 infected in golden hamster at 50 mg/kg/day, ip administered for 5 days measured on day 7 of last dose by Geimsa staining method. It counts as functional. The following applies: MHOM/IN/80/Dd8, ip. The method in brief: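 Inbred golden hamsters (40–45 g) infected intracardially with 1x10^7 amastigotes; only animals with +1 infection at 15-day spleen biopsy used. Five to six per group. Aqueous compound given ip at 50 mg/kg/day for 5 days, starting 2 days after biopsy. Splenic biopsy on day 7 after last dose, Giemsa-stained. Percent inhibition by formula relative to initial and untreated-control counts; pooled from at least two experiments.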
In general, inhibition in vivo refers to the change of the read-out against control, counted positive when it falls. In turn, `COc1ccc(CNC(=O)CN(C(=O)c2cc3ccccc3[nH]2)C(C(=O)NC(C)(C)C)c2ccc(OC)cc2)cc1` (centres undefined) came in with an inhibition in vivo at 50 mg/kg/day of 63.4%.

The next series concerns Syrian golden hamster. Briefly: Toxicity in golden hamster infected with amastigote stage of Leishmania donovani MHOM/IN/80/Dd8 assessed as abnormality in behaviour at 50 mg/kg/day, ip administered for 5 days. Type of series: organism-based, Mesocricetus auratus. The conditions noted are these: in vivo, 120 h.
Regarding `COc1ccc(CNC(=O)CN(C(=O)c2cc3ccccc3[nH]2)C(C(=O)NC(C)(C)C)c2ccc(OC)cc2)cc1` (centres undefined), the Activity result is listed as “Non-toxic”.
